PMC11389331 (BMC Biology, 2024)

Assays:
[1] = tested on: B. dioryctriae; settings: cited from earlier work
[2] = tested on: B. dioryctriae; assay: Y-tube olfactometer assay; assay type: in vivo, Baryscapus dioryctriae; settings: 20 μL test chemical vs paraffin oil, chi-square test
Method in brief: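 Binary Y-tube (1.1 cm diameter, 6 cm base and arms, 60° between arms) used with wasps reared at 25 ± 1 °C, 50 ± 5% RH. One arm held 20 × 50 mm filter paper loaded with 20 μL test chemical; the other held 20 μL paraffin oil. After every five wasps, the tube was cleaned with dehydrated alcohol and air-dried, and odour sides were swapped.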

Structure (SMILES)	effect on reproductive efficiency of B. dioryctriae [1]	behavioral response (attraction) of B. dioryctriae adults [2]
CCCCCC=C(C=O)CCCC [2-butyl-2-octenal]	significantly improve	
C=C1CC[C@H]2O[C@]2(C)CC[C@@H]2[C@@H]1CC2(C)C [Caryophyllene oxide]		does not attract
CC1=CCC(C(C)C)=CC1 [g-Terpinene]		significantly attract
CC1=CCC2CC1C2(C)C (stereo not drawn) [α-Pinene]		significantly attract
